Experimental data from ChEMBL document CHEMBL3352261, “Discovery of inhibitors of the mitotic kinase TTK based on N-(3-(3-sulfamoylphenyl)-1H-indazol-5-yl)-acetamides and carboxamides” (Bioorg Med Chem, 2014).
Calls of active or inactive are those of the source. No cut-off for these calls is given here.

Experiments:
[1] = Cell cycle arrest in human HCT116 cells at 500 to 2500 nM after 2 days by flow cytometry; type: functional, cell-based; details: HCT-116
[2] = biological target: T1, Serine/threonine-protein kinase PLK4 (Homo sapiens, UniProt O00444); assay: Inhibition of GST-tagged human PLK4 (1-391 residues) phosphorylation by ELISA
T1 sequence (O00444 whole entry): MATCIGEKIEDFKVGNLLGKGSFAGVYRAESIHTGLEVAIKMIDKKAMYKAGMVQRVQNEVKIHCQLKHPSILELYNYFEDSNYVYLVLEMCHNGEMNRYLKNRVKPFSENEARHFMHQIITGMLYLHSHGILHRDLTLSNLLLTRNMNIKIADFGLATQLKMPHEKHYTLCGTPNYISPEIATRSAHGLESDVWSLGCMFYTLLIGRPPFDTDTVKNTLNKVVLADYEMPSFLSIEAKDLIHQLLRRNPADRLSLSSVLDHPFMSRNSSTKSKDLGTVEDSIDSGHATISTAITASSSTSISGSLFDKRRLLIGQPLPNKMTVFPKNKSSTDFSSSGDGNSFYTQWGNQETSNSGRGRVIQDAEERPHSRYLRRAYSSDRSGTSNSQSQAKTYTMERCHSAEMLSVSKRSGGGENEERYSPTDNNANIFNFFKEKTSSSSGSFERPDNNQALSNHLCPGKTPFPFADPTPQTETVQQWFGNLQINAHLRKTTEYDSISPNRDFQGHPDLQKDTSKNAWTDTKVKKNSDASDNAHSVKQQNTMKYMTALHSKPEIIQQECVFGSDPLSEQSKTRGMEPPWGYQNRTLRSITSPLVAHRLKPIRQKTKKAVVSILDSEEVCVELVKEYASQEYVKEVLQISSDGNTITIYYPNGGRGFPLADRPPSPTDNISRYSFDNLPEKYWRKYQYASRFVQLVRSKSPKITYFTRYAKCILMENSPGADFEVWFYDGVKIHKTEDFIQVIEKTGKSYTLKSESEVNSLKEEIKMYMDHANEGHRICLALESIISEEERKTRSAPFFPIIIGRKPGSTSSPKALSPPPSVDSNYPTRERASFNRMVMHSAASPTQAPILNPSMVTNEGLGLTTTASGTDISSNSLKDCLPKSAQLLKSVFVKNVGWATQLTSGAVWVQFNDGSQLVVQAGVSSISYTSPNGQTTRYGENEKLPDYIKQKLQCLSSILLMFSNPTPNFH

[3] = biological target: Aurora kinase B (Homo sapiens, UniProt Q96GD4); assay: Inhibition of Aurora B (unknown origin) by FRET-based homogenous assay
Chain of Aurora kinase B (Q96GD4 whole entry): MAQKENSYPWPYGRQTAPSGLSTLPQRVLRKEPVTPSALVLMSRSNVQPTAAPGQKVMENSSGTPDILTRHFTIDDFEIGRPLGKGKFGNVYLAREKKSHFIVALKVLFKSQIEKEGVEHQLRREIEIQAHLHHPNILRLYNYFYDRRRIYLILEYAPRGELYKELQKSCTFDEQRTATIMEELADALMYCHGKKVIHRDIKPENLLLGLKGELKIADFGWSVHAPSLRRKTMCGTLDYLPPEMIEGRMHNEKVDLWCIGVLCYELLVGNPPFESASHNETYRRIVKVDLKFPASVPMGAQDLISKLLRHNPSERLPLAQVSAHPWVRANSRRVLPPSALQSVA

[4] = biological target: Serine/threonine-protein kinase Chk2 (Homo sapiens, UniProt O96017); assay: Inhibition of CHK2 (unknown origin) by FRET-based homogenous assay
Chain of Serine/threonine-protein kinase Chk2 (O96017 whole entry): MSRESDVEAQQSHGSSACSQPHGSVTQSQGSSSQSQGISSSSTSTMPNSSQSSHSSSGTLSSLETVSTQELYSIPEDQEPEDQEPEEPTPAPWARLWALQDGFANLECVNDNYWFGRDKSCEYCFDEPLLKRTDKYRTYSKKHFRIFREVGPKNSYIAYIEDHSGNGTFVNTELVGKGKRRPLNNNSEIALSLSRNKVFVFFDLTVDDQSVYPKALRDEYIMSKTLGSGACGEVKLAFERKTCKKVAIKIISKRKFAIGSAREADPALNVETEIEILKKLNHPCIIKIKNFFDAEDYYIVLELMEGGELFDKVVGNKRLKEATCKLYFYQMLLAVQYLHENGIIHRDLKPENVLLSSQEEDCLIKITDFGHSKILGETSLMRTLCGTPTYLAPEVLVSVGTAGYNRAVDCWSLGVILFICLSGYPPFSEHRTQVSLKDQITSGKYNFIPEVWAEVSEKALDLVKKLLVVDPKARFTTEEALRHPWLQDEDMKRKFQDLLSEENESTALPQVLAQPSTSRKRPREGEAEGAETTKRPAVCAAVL

[5] = biological target: Cytochrome P450 2C19 (Homo sapiens, UniProt P33261); assay: Inhibition of CYP2C19 in supersomes (unknown origin) using MFC as substrate after 30 mins; type: ADME
Chain of Cytochrome P450 2C19 (P33261 whole entry): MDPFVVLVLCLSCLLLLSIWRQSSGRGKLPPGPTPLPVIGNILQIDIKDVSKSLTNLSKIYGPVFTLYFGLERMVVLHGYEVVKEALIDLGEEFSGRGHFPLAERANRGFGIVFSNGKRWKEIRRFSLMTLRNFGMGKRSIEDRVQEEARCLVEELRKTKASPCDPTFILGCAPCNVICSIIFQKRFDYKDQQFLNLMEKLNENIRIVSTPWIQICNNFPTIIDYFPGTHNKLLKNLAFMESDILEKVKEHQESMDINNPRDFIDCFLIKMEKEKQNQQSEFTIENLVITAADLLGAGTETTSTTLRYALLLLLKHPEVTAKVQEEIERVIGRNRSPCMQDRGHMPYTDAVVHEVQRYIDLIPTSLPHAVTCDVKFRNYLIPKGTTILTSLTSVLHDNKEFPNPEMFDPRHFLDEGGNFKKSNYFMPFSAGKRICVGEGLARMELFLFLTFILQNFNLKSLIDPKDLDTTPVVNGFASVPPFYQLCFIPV

[6] = biological target: T2, Cytochrome P450 3A4 (Homo sapiens, UniProt P08684); assay: Inhibition of CYP3A4 in supersomes (unknown origin) using Dibenzylfluorescein as substrate after 10 mins; type: ADME
T2 sequence (P08684 whole entry): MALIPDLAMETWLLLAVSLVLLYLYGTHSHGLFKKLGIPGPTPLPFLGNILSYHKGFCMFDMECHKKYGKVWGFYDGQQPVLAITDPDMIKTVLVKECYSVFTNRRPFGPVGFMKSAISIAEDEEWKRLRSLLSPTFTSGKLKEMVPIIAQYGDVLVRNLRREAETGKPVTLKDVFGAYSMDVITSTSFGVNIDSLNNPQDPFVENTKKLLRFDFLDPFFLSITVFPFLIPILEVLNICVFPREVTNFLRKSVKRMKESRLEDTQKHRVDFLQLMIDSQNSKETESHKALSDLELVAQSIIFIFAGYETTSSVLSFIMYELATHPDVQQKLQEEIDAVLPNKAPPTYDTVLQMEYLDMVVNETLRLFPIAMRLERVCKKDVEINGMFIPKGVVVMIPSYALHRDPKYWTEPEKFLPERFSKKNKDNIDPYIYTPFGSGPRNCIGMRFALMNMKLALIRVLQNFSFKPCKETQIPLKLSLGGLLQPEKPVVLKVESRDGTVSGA

[7] = biological target: T2, Cytochrome P450 3A4; assay: Inhibition of CYP3A4 in supersomes (unknown origin) using 7-benzyloxy-4-trifluoromethylcoumarin as substrate after 30 mins; type: ADME
[8] = biological target: Cytochrome P450 2C9 (Homo sapiens, UniProt P11712); assay: Inhibition of CYP2C9 in supersomes (unknown origin) using MFC as substrate after 30 mins; type: ADME
Chain of Cytochrome P450 2C9 (P11712 whole entry): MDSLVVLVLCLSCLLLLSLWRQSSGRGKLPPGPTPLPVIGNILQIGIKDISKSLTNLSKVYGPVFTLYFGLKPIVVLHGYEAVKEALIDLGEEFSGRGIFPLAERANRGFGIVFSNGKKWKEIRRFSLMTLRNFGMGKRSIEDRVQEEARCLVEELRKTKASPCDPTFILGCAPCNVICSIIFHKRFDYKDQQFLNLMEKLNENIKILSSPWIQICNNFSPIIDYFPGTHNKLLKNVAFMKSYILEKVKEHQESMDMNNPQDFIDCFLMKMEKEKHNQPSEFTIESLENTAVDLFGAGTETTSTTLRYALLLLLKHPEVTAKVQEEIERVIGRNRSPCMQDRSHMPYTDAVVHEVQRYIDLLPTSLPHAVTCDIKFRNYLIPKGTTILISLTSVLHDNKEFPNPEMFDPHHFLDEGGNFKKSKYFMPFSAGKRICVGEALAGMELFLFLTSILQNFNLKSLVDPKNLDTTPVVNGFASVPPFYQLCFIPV

[9] = biological target: T3, Cytochrome P450 1A2 (Homo sapiens, UniProt P05177); assay: Inhibition of CYP1A2 in supersomes (unknown origin) using CEC as substrate after 30 mins; type: ADME
T3 sequence (P05177 whole entry): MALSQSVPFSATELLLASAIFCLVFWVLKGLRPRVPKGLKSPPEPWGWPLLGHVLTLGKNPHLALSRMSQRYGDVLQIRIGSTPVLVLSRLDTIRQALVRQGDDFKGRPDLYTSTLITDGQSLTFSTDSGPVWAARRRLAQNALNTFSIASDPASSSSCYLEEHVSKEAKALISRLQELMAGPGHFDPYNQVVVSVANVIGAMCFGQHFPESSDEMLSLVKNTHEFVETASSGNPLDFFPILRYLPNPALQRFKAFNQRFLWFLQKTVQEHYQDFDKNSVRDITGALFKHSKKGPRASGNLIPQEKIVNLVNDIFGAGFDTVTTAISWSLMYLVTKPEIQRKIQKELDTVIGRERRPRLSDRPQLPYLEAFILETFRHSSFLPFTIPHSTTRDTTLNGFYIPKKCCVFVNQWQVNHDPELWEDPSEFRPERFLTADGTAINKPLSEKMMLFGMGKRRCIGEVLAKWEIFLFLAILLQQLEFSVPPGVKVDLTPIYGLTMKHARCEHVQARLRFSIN

[10] = biological target: Cytochrome P450 2D6 (Homo sapiens, UniProt P10635); assay: Inhibition of CYP2D6 in supersomes (unknown origin) using AMMC as substrate after 30 mins; type: ADME
Chain of Cytochrome P450 2D6 (P10635 whole entry): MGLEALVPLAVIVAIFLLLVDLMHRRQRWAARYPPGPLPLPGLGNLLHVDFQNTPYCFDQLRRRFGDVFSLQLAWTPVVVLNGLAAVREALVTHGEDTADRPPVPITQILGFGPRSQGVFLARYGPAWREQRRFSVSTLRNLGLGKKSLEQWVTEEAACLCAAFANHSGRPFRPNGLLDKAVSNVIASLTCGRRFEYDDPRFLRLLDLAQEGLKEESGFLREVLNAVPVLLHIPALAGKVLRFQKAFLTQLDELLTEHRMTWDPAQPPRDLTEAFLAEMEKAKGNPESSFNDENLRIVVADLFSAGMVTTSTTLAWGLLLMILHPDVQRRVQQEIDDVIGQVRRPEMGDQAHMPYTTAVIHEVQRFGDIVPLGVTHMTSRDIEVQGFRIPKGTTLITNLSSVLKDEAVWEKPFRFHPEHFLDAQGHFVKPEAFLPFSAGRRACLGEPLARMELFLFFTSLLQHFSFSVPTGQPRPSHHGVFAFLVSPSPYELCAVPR

[11] = Permeability of the compound at pH 7.4 by PAMPA; type: ADME; details: read-out: permeability
[12] = Solubility of the compound at pH 7.4; type: physicochemical; details: buffer
[13] = biological target: T4, Dual specificity protein kinase TTK (Homo sapiens, UniProt P33981); assay: Inhibition of SUMO-tagged human TTK (1-275 residues) compound pre-incubated for 15 mins prior ATP addition by MBP-based assay
T4 sequence (P33981 whole entry): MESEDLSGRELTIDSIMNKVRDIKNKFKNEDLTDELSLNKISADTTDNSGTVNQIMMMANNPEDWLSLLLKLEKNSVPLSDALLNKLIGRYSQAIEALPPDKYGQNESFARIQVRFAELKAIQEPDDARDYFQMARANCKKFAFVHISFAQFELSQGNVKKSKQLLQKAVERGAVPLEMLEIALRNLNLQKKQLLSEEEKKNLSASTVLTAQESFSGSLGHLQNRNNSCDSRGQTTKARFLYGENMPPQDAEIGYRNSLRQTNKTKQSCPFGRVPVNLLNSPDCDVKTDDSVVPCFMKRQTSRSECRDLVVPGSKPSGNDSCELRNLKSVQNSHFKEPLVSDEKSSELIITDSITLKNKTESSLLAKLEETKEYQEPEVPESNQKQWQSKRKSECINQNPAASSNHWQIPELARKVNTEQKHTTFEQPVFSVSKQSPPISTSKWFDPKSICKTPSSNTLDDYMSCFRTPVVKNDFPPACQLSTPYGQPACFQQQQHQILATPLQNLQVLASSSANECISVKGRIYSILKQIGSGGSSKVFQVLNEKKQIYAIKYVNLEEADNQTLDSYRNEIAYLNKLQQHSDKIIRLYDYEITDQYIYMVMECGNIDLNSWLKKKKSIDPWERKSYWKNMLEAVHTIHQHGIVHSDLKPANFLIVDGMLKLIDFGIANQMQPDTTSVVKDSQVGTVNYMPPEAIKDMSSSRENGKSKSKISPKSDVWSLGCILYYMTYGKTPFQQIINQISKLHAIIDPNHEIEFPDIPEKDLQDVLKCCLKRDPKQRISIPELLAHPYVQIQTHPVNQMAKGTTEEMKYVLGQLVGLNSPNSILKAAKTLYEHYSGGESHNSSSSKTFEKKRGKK

[14] = Growth inhibition of human HCT116 cells after 5 days by SRB assay; type: functional; details: HCT-116, 120 h
[15] = biological target: Receptor-type tyrosine-protein kinase FLT3 (Homo sapiens) (UniProt P36888); assay: Inhibition of FLT3 (unknown origin) by FRET-based homogenous assay
Chain of Receptor-type tyrosine-protein kinase FLT3 (Homo sapiens) (P36888 whole entry, the tested form may be a part): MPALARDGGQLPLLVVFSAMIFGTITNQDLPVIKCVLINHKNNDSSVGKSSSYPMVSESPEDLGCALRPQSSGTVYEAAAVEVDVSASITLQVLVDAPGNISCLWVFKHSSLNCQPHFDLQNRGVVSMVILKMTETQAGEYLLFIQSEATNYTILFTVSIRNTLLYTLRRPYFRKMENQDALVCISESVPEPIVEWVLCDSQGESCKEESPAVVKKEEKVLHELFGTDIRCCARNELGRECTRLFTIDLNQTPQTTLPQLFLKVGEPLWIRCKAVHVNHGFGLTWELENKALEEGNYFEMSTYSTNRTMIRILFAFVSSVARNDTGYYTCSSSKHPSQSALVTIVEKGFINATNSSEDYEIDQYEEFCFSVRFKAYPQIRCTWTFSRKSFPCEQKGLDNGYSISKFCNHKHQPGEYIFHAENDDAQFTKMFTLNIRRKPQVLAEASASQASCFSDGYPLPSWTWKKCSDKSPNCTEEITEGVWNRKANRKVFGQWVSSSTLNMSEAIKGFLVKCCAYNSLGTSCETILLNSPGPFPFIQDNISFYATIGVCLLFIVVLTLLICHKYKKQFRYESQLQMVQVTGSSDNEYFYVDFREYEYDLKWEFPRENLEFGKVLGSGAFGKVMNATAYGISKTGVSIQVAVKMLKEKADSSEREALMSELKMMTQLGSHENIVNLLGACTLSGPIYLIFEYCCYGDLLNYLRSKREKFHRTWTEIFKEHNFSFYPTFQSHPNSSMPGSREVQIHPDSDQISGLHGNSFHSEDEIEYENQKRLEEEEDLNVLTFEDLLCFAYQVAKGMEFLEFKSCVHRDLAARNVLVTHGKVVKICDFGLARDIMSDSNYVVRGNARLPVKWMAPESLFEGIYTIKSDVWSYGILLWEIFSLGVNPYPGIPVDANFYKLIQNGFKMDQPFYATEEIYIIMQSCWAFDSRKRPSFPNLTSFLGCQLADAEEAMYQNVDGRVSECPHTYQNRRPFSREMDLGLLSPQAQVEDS

[16] = biological target: T4, Dual specificity protein kinase TTK; assay: Inhibition of GST-fused full length human TTK compound pre-incubated for 15 mins prior ATP addition by MBP-based assay
[17] = Antitumor activity against human HCT116 cells xenografted in SCID mouse assessed as tumor growth inhibition at 15 mg/kg, ip qd for 5 days; type: functional; details: HCT-116, ip, 120 h, route intraperitoneal, read-out: TGI
Method in brief: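 HCT116 xenografts were grown in mice and dosed by the intraperitoneal route once daily. Tumor volume was tracked and compared with a negative-control arm, and the result was expressed as percent tumor growth inhibition. Body weight was monitored across all arms.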

NS(=O)(=O)c1cccc(-c2n[nH]c3ccc(C(=O)N[C@H]4CCc5ccccc54)cc23)c1
Activity [1]: inactive

CCc1cccc(CC)c1NC(=O)Nc1ccc2[nH]nc(-c3cccc(S(N)(=O)=O)c3)c2c1
IC50 [2]: 0.13 µM | IC50 [3]: 2.4 µM | IC50 [4]: 0.41 µM | IC50 [5]: > 1 µM | IC50 [6]: 10 µM | IC50 [7]: 1 µM | IC50 [8]: 1.7 µM | IC50 [9]: > 10 µM | IC50 [10]: > 10 µM | Papp [11]: < 21 ×10⁻⁶ cm/s | solubility [12]: < 0.1 µg/mL | IC50 [13]: 0.0035 µM | GI50 [14]: > 50 µM

c1ccc(-c2[nH]nc3ccccc23)cc1
inhibition [15]: inactive | Activity [1]: inactive | IC50 [16]: 12 µM

O=c1[nH]cc(F)c(=O)[nH]1 [FLUOROURACIL]
inhibition in vivo at 15 mg/kg [17]: 46%
